Among the data in ChEMBL document CHEMBL4118110, “The identification of inhibitory compounds of Rickettsia prowazekii methionine aminopeptidase for antibacterial applications” (Bioorg Med Chem Lett, 2018) are inhibition values, retold here.

For orientation: inhibition means the drop in the measured response relative to a control, in per cent.

Each structure is given as a SMILES string.

This assay is described as follows: Inhibition of Rickettsia prowazekii N-terminal His6-tagged methionine aminopeptidase 1 expressed in Escherichia coli DLB3 Rosetta cells at 10 uM using Met-AMC as substrate preincubated for 1 hr followed by 30 mins incubation after substrate addition measured after 90 mins in presence of MnCl2 by fluorescence assay relative to control. The method in brief:
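Recombinant R. prowazekii MetAP with Mn(II) as the metal cofactor. Met-AMC substrate; release of free AMC is followed by fluorescence (excitation 360 nm, emission 460 nm). Activity is the slope of fluorescence versus time, compared with an uninhibited control.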
For `COc1ccccc1NC(=O)CSc1nc[nH]n1`, the inhibition lay in the range of 19 to 52%.

In the case of `O=C(O)c1cscn1`, the inhibition is 35 to 41%.

`CCc1nnc(SCC(=O)c2ccc(C(C)C)cc2)[nH]1`: the inhibition is 9 to 44%.

Take `Cc1nnc(SCC(=O)c2ccc(C)c(C)c2)[nH]1`: the inhibition lay in the range of 10 to 24%.

Take `COc1ccccc1C1CC(c2cc(F)ccc2O)=NN1` (configuration not stated): the inhibition was in the range of 1 to 57%.

As for `Nc1nnc(SCC(=O)OCc2ccccc2)[nH]1`, the inhibition was in the range of 20 to 34%.

With `NNC(=O)c1ccc(-c2ccc(Cl)cc2)o1`, the inhibition lay in the range of 10 to 41%.

As for `CC(C)c1ccc2nc(-c3ccccn3)cc(C(=O)O)c2c1`, the inhibition fell in the range of 18 to 56%.

As to `Cc1cc(O)c2c(c1Cl)C(=O)C=CC2=O`, the inhibition is 31 to 66%.

`CCN1CCN(Cc2ccc(O)c3ncccc23)CC1`: the inhibition was in the range of 20 to 39%.

With `Cc1ccc(S(=O)(=O)c2ccc(C(=O)O)s2)cc1`, the inhibition is 10 to 67%.

In the case of `Oc1ccc(-c2ccc(F)cc2)nn1`, the inhibition was in the range of 44 to 66%.

`Cc1cc(C)c(C(=O)O)c(O)n1`: the inhibition fell in the range of 44 to 52%.

As to `CCc1nnc(SCC(=O)c2ccc(OC)cc2)[nH]1`, the inhibition lay within 1 to 22%.

Take `O=C(O)c1ccc(COc2ccc3ccc(=O)oc3c2)o1`: the inhibition fell in the range of 14 to 21%.

As for `CCOC(=O)C(C)Sc1nnc(N)[nH]1` (configuration not stated), the inhibition is 36 to 55%.

On to `CCc1nnc(SCC(=O)c2ccc([N+](=O)[O-])cc2)[nH]1`, for which the inhibition was in the range of 75 to 81%.

With `COCCn1cnc2sc(C(=O)O)c(C)c2c1=O`, the inhibition was in the range of 20 to 24%.

Regarding `Nc1nnc(SCCOc2ccc(Cl)cc2)[nH]1`, the inhibition was in the range of 31 to 32%.

Take `Cc1ccc(OCCCSc2n[nH]c(N)n2)cc1`: the inhibition is 42 to 51%.

Turning to `CC(C)Oc1ccc(CCSc2nnc(N)[nH]2)cc1`, the inhibition lay in the range of 47 to 53%.

As to `Cc1ccccc1-c1nnc(C(C)N)o1` (configuration not stated), the inhibition is 2 to 39%.

For `c1ccn2c(C3CCCNC3)nnc2c1` (configuration not stated), the inhibition is 2 to 47%.

As to `Nc1nnc(SCC(=O)OC2CCCCC2)[nH]1`, the inhibition fell in the range of 60 to 68%.

As to `CCc1n[nH]c(SCC(=O)NCCc2ccccc2)n1`, the inhibition is 1 to 15%.

As to `Nc1nnc(SCC(=O)Nc2ccc(Cl)cc2)[nH]1`, the inhibition lay in the range of 19 to 38%.

Turning to `C#CCSc1nc2sc(C(=O)O)c(C)c2c(=O)[nH]1`, the inhibition fell in the range of 9 to 58%.

`Cc1cc(C(=O)O)nn1-c1cccc(Cl)c1`: the inhibition lay within 1 to 22%.

In the case of `Cc1ccccc1NC(=O)CSc1nnc[nH]1`, the inhibition fell in the range of 26 to 64%.

Regarding `O=C(O)c1cc(-c2ccccn2)nc2ccc(F)cc12`, the inhibition lay in the range of 29 to 61%.

Consider `Nc1n[nH]c(SCCN2C(=O)c3ccccc3C2=O)n1`, for which the inhibition was in the range of 45 to 50%.

Turning to `Nc1ccccc1-c1nnc2n1CCCCC2`, the inhibition was 5 to 46%.

As to `Cc1ccc(C(=O)CSc2nnc(N)[nH]2)cc1`, the inhibition lay within 17 to 52%.

For `Nc1nnc(SCCCc2ccccc2)[nH]1`, the inhibition fell in the range of 18 to 37%.

In the case of `Cc1[nH]nc(C(=O)O)c1-c1ccccc1`, the inhibition is 2 to 37%.

As to `Cc1c(C(=O)O)sc2nc3n(c(=O)c12)CCC3`, the inhibition fell in the range of 34 to 50%.

For `Nc1nnc(SCC(=O)OCCOc2ccccc2)[nH]1`, the inhibition was 47 to 56%.

With `COc1ccc(C=O)cc1OCc1ccc(C(=O)O)o1`, the inhibition was in the range of 36 to 65%.

Regarding `COc1ccc(OCCSc2n[nH]c(N)n2)cc1`, the inhibition lay within 27 to 32%.

For `CC(C)c1ccc(C(=O)CSc2nc[nH]n2)cc1`, the inhibition lay within 1 to 32%.

For `CCc1nnc(SCC(=O)c2ccc(C)cc2C)[nH]1`, the inhibition was in the range of 14 to 45%.

Turning to `O=C(O)c1ccc(CSc2nnc[nH]2)o1`, the inhibition was 16 to 21%.

As to `Cc1ccc(NC(=O)CSc2nnc[nH]2)c(C)c1`, the inhibition was 25 to 66%.

`CCc1nnc(SCC(=O)OC)[nH]1`: the inhibition was 6 to 25%.

Take `CCc1n[nH]c(SCC(=O)c2cccc([N+](=O)[O-])c2)n1`: the inhibition fell in the range of 16 to 44%.

`O=C(O)c1ccc(CSc2ccccc2)o1`: the inhibition was in the range of 5 to 34%.

For `CN(C)C(=O)CSc1n[nH]c(-c2ccco2)n1`, the inhibition was in the range of 1 to 3%.

With `Cc1nnc(SCC(=O)c2ccc(C(C)C)cc2)[nH]1`, the inhibition is 1 to 41%.

For `CC(Sc1nnc(N)[nH]1)C(=O)OC1CCCCC1` (configuration not stated), the inhibition lay in the range of 46 to 54%.

With `CCOC(=O)c1cccc(CSc2nnc(N)[nH]2)c1`, the inhibition fell in the range of 47 to 59%.

With `Cc1ccc(-c2noc(-c3ccccc3N)n2)cc1`, the inhibition was in the range of 2 to 52%.

Turning to `Sc1nnc(-c2ccc(Br)cc2)[nH]1`, the inhibition was 33 to 61%.

With `Cc1nc(C(=O)O)c(-c2ccccc2F)s1`, the inhibition lay in the range of 26 to 31%.

With `O=C(O)c1ccc(COc2ccccc2F)o1`, the inhibition lay in the range of 5 to 46%.

As for `COc1ccc(OCc2ccc(C(=O)O)o2)cc1`, the inhibition fell in the range of 1 to 37%.

`COc1ccc(C(=O)CSc2nnc(C)[nH]2)cc1C`: the inhibition is 16 to 56%.

Consider `O=C(O)c1cc(C2CC2)on1`, for which the inhibition was 28 to 30%.

Turning to `CC(=O)c1c(C(=O)O)nn(-c2ccc(Cl)cc2)c1C`, the inhibition lay within 17 to 20%.

In the case of `Cc1ccc(-n2nnc(C(=O)O)c2C2CC2)cc1`, the inhibition lay within 1 to 44%.

With `Cc1c(C(=O)O)sc2ncn(C3CCCCC3)c(=O)c12`, the inhibition lay within 17 to 26%.

As to `Cc1c(C(=O)O)sc2ncn(C)c(=O)c12`, the inhibition was in the range of 9 to 47%.

`COc1cc(C=O)ccc1OCc1ccc(C(=O)O)o1`: the inhibition was 36 to 53%.

In the case of `CC(C)CC(N)c1nnc2ccccn12` (configuration not stated), the inhibition was 22 to 61%.

As to `Cc1cccc2nc(C(=O)O)cn12`, the inhibition was 38 to 58%.

Consider `O=C(O)c1ccc(-c2cc(Cl)ccc2Cl)s1`, for which the inhibition lay in the range of 1 to 80%.

As to `O=C(O)C1Cc2c([nH]c3ccccc23)CN1` (configuration not stated), the inhibition fell in the range of 17 to 19%.

As to `O=C(O)c1cccnc1-c1ncccc1C(=O)O`, the inhibition fell in the range of 13 to 49%.

Take `Oc1ccccc1-c1nncn1-c1ccccc1`: the inhibition is 14 to 46%.

On to `O=C(O)c1ccc(-c2ccc(Cl)c(Cl)c2)o1`, for which the inhibition fell in the range of 46 to 51%.

Consider `CN(C)Cc1c(C(=O)O)nc2ccccn12`, for which the inhibition fell in the range of 11 to 20%.

Regarding `Nc1n[nH]c(SCC(=O)c2ccc([N+](=O)[O-])cc2)n1`, the inhibition is 19 to 53%.

Turning to `O=C(O)c1ccc(C2=NCc3ccccc3N2)o1`, the inhibition fell in the range of 7 to 63%.

With `O=C(O)c1ccc(Sc2ccc(Br)cc2)o1`, the inhibition lay in the range of 1 to 48%.

Take `Nc1n[nH]c(SCc2ccc(Br)cc2)n1`: the inhibition fell in the range of 28 to 36%.

In the case of `NCc1nnc(-c2ccccc2)o1`, the inhibition lay within 12 to 13%.

For `O=C1CCCN1c1ccc(S(=O)(=O)Nc2cccc3cccnc23)cc1`, the inhibition fell in the range of 5 to 22%.

For the molecule `Cc1ccc(-n2nnc(C(=O)O)c2C)cc1C`, the inhibition stood at 41%.

Turning to `Nc1ccc(C(=O)c2ccccc2)cc1N`, the inhibition lay within 10 to 39%.

Turning to `Nc1n[nH]c(SCCOc2ccccc2)n1`, the inhibition lay within 28 to 29%.

Turning to `O=C(O)CC(Sc1nnc[nH]1)c1ccc(Cl)cc1` (configuration not stated), the inhibition was in the range of 54 to 55%.

Consider `Cc1cccc(-c2nnc(C(C)N)o2)c1` (configuration not stated), for which the inhibition is 1 to 43%.

On to `COc1ccc(-c2nnc3c(N)cccn23)cc1`, for which the inhibition lay in the range of 13 to 23%.

As to `Nc1ccncc1-c1ccc(C(=O)O)s1`, the inhibition is 12 to 58%.

Consider `Cc1nnc(C(N)c2ccccc2)o1` (configuration not stated), for which the inhibition lay in the range of 5 to 8%.

For `CC(Sc1nnc(N)[nH]1)C(=O)OCc1ccccc1` (configuration not stated), the inhibition was 37 to 54%.

Take `O=C(O)C(Sc1nnc[nH]1)c1ccccc1` (configuration not stated): the inhibition fell in the range of 3 to 41%.

For the molecule `O=C(O)c1csc(Cc2ccccc2)n1`, the inhibition was in the range of 1 to 67%.

Regarding `NC(=O)c1nc(-c2ccccc2)oc1Cl`, the inhibition is 4 to 59%.

For the molecule `CC(C)c1ccc(CSc2nnc(N)[nH]2)cc1`, the inhibition is 48 to 90%.

`COC(=O)CSc1nnc(-c2ccco2)[nH]1`: the inhibition fell in the range of 13 to 27%.

`Cc1n[nH]c(SCc2ccc([N+](=O)[O-])cc2)n1`: the inhibition lay in the range of 1 to 38%.

On to `O=C(O)c1cnc2ccccc2c1O`, for which the inhibition was 13 to 55%.

For the molecule `CC(C)(C)C1CCc2n[nH]c(C(=O)O)c2C1` (configuration not stated), the inhibition fell in the range of 1 to 41%.

As for `O=C(O)C1=NN(c2ccccc2)C(=O)CC1`, the inhibition was in the range of 14 to 39%.

Turning to `O=C(O)C1CCCN1C(=O)c1ccco1` (configuration not stated), the inhibition was 7 to 9%.

Take `O=C(O)c1nn(-c2ccccc2)c2c1CCC2`: the inhibition fell in the range of 45 to 51%.

Regarding `Cc1ccc(C(=O)NN)cc1`, the inhibition is 1 to 34%.

With `C=CCn1cnc2sc(C(=O)O)c(C)c2c1=O`, the inhibition lay in the range of 8 to 20%.

Turning to `c1ccc(-c2n[nH]c(-c3ccccn3)n2)cc1`, the inhibition was in the range of 6 to 23%.

With `O=C(O)c1nn(-c2ccccc2)c(=O)c2ccccc12`, the inhibition was in the range of 21 to 44%.

Take `Cc1c(C(=O)O)sc2nc(C)n(C)c(=O)c12`: the inhibition lay in the range of 22 to 34%.

Turning to `CC(C)CNC(=O)c1ccc2[nH]c(=O)c(=O)[nH]c2c1`, the inhibition is 35 to 44%.

Turning to `CCCCOC(=O)CSc1nnc(N)[nH]1`, the inhibition was in the range of 39 to 62%.

Turning to `COc1ccc(C(=O)CSc2n[nH]c(N)n2)cc1`, the inhibition was in the range of 32 to 58%.

For the molecule `Cc1c(C(=O)O)sc2ncn(CC(=O)O)c(=O)c12`, the inhibition was 2 to 44%.

Turning to `Nc1n[nH]c(SCC(=O)c2cc3ccccc3o2)n1`, the inhibition was 21 to 28%.

On to `O=c1[nH]c2cc(Cl)ccc2n(Cc2ccccc2)c1=O`, for which the inhibition fell in the range of 1 to 62%.

Turning to `O=C(CSc1nnc(-c2ccco2)[nH]1)c1ccccc1`, the inhibition is 17 to 22%.

As for `Cc1ccc(N2C(=O)CC(Sc3nc[nH]n3)C2=O)cc1` (configuration not stated), the inhibition was 40 to 56%.

In the case of `Cc1c(Cl)cccc1NC(=O)CSc1nnc[nH]1`, the inhibition is 22 to 62%.

For the molecule `CCOC(=O)CSc1nnc(-c2ccncc2)[nH]1`, the inhibition was in the range of 1 to 59%.

For the molecule `CCc1nnc(SCC(=O)c2ccc(Cl)cc2)[nH]1`, the inhibition fell in the range of 9 to 23%.

On to `Cc1cc(C)nc(SCc2ccc(C(=O)O)o2)n1`, for which the inhibition fell in the range of 9 to 11%.

Consider `c1ccc(-c2cc[nH]n2)nc1`, for which the inhibition fell in the range of 2 to 52%.

For the molecule `CN(C)C(=O)CSc1nnc(-c2ccncc2)[nH]1`, the inhibition was 21 to 44%.

`COc1cccc(C(=O)Nc2ccsc2C(=O)O)c1`: the inhibition lay within 1 to 32%.

For `COc1ccc(Cl)cc1-c1nnc(S)[nH]1`, the inhibition fell in the range of 20 to 65%.
